Source: ChEMBL document CHEMBL1671867, “Novel polymyxin derivatives carrying only three positive charges are effective antibacterial agents” (Antimicrob Agents Chemother, 2008)
pIC50: −log10 of the molar value. In brackets after ≈: the same amount, converted by molar mass. Values belong to the molecule of their own block, whether it stands above or below them. Bridge positions count the residues as written; N and C are the ends. Square brackets hold non-standard residues; d marks the D form. Peptide text beside a SMILES is read from it. * marks the point of attachment. Decanoyl = CCCCCCCCCC(=O)*; Dab = NCC[C@H](N)C(=O)O

Experiments:
V79 = assay: Cytotoxicity against chinese hamster V79 cells at […] to 128 ug/ml after 24 hrs; assay type: cell-based, Cricetulus griseus; settings: v79, 24 h
[1] = Inhibition of [3H]gentamicin binding to brush border membrane of renal cortex
Method in brief: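 Brush border membrane vesicles prepared from male albino rat renal cortex by Mg2+-EGTA precipitation. Incubated with 20 μM [3H]gentamicin in 10 mM HEPES pH 7.5 with 300 mM mannitol, with or without compound, 60 min at 4°C. Then filtered, washed, and bound radioactivity counted by scintillation. IC50 fitted with the Hill equation.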

Pseudomonas aeruginosa [2] = assay: Antibacterial activity against Pseudomonas aeruginosa ATCC 27853 by Etest method in presence of 4 ug/ml NAB7075; assay type: functional
Acinetobacter baumannii [3] = assay: Antibacterial activity against Acinetobacter baumannii by Etest method in presence of 4 ug/ml NAB7071; assay type: functional
Escherichia coli [4] = assay: Antibacterial activity against Escherichia coli IH3080 by Etest method in presence of 4 ug/ml NAB7064; assay type: functional
Pseudomonas aeruginosa [5] = assay: (§1) Antibacterial activity against Pseudomonas aeruginosa ATCC 27853by Etest method in presence of […] NAB739; assay type: functional
Klebsiella pneumoniae [6] = assay: Antibacterial activity against Klebsiella pneumoniae ATCC 13883 by Etest method in presence of 2 ug/ml NAB7061; assay type: functional
Method in brief: (§2)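 MICs of the antibiotic taken from E-strips on Mueller-Hinton agar, run both with and without peptide. […] Inoculum was prepared per the strip manufacturer, matching CLSI M2-A9.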

Acinetobacter baumannii [7] = assay: (§3) Antibacterial activity against Acinetobacter baumannii ATCC 19606 by Etest method in presence of […] NAB739; assay type: functional
Escherichia coli [8] = assay: Antibacterial activity against Escherichia coli IH3080 by Etest method; assay type: functional
Method in brief: (§4)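 E-strip MIC on Mueller-Hinton agar without added peptide; inoculum per manufacturer, matching CLSI M2-A9.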

Klebsiella oxytoca [9] = assay: Antibacterial activity against Klebsiella oxytoca ATCC 13182 by Etest method in presence of 4 ug/ml NAB7065; assay type: functional
Escherichia coli [10] = assay: Antibacterial activity against Escherichia coli ATCC […] by Etest method in presence of 4 ug/ml NAB7064; assay type: functional
Enterobacter cloacae [11] = assay: Antibacterial activity against Enterobacter cloacae by Etest method in presence of 4 ug/ml NAB7068; assay type: functional
Pseudomonas aeruginosa [12] = assay: Antibacterial activity against Pseudomonas aeruginosa ATCC 27853by Etest method; assay type: functional; method in brief: as §2
Pseudomonas aeruginosa [13] = assay: Antibacterial activity against Pseudomonas aeruginosa ATCC 27853by Etest method in presence of 0.5 ug/ml NAB739; assay type: functional; method in brief: as §2
Acinetobacter baumannii [14] = assay: (§5) Antibacterial activity against Acinetobacter baumannii F264 by Etest method in presence of […] NAB739; assay type: functional
Acinetobacter baumannii [15] = assay: Antibacterial activity against Acinetobacter baumannii ATCC 19606 by Etest method in presence of 1 ug/ml NAB739; assay type: functional
Klebsiella pneumoniae [16] = assay: Antibacterial activity against Klebsiella pneumoniae ATCC 13883 by Etest method in presence of 1 ug/ml NAB7061; assay type: functional; method in brief: as §2
Acinetobacter baumannii [17] = assay: Antibacterial activity against Acinetobacter baumannii F264 by Etest method in presence of 0.5 ug/ml NAB739; assay type: functional
Acinetobacter baumannii [18] = assay: Antibacterial activity against Acinetobacter baumannii ATCC 19606 by Etest method in presence of 0.5 ug/ml NAB739; assay type: functional
Escherichia coli [19] = assay: Antibacterial activity against Escherichia coli IH3080 by Etest method in presence of NAB7061; assay type: functional
Serratia marcescens = assay: Antibacterial activity against Serratia marcescens ATCC 8100 by Etest method in presence of 4 ug/ml NAB7072; assay type: functional
Acinetobacter baumannii [20] = assay: as §5; assay type: functional; remark: listed apart in the source
Acinetobacter baumannii [21] = assay: Antibacterial activity against Acinetobacter baumannii ATCC 19606 by Etest method in presence of 4 ug/ml NAB7070; assay type: functional
Citrobacter freundii = assay: Antibacterial activity against Citrobacter freundii ATCC 8090 by Etest method in presence of 4 ug/ml NAB7069; assay type: functional
Klebsiella pneumoniae [22] = assay: Antibacterial activity against Klebsiella pneumoniae ATCC 13883 by Etest method in presence of NAB7061; assay type: functional; method in brief: as §2
Acinetobacter baumannii [23] = assay: as §3; assay type: functional; remark: listed apart in the source
Enterobacter cloacae [24] = assay: Antibacterial activity against Enterobacter cloacae ATCC 23355 […] by Etest method in presence of 1 ug/ml NAB7061; assay type: functional
Pseudomonas aeruginosa [25] = assay: Antibacterial activity against Pseudomonas aeruginosa ATCC 27853by Etest method in presence of 2 ug/ml NAB739; assay type: functional
Klebsiella pneumoniae [26] = assay: Antibacterial activity against Klebsiella pneumoniae CCUG45421 by Etest method in presence of 4 ug/ml NAB7063; assay type: functional
Proteus mirabilis = assay: Antibacterial activity against Proteus mirabilis ATCC 29906 by Etest method in presence of 4 ug/ml NAB7073; assay type: functional
Acinetobacter baumannii [27] = assay: Antibacterial activity against Acinetobacter baumannii ATCC 19606 by Etest method; assay type: functional
Escherichia coli [28] = assay: Antibacterial activity against Escherichia coli ATCC 25992 by Etest method; assay type: functional; method in brief: as §4
Acinetobacter baumannii [29] = assay: Antibacterial activity against Acinetobacter baumannii F264 by Etest method; assay type: functional; method in brief: as §4
Escherichia coli [30] = assay: Antibacterial activity against Escherichia coli ATCC […] by Etest method in presence of 1 ug/ml NAB7061; assay type: functional
Pseudomonas aeruginosa [31] = assay: Antibacterial activity against Pseudomonas aeruginosa ATCC 27853by Etest method in presence of 1 ug/ml NAB739; assay type: functional; method in brief: as §2
Escherichia coli [32] = assay: Antibacterial activity against Escherichia coli IH3080 by Etest method in presence of 1 ug/ml NAB7061; assay type: functional
Enterobacter cloacae [33] = assay: Antibacterial activity against Enterobacter cloacae ATCC 23355 by Etest method; assay type: functional; method in brief: as §4
Klebsiella pneumoniae [34] = assay: Antibacterial activity against Klebsiella pneumoniae by Etest method in presence of 4 ug/ml NAB7064; assay type: functional
Klebsiella pneumoniae [35] = assay: Antibacterial activity against Klebsiella pneumoniae ATCC 13883 by Etest method; assay type: functional; method in brief: as §2
Escherichia coli [36] = assay: Antibacterial activity against Escherichia coli by Etest method in presence of 4 ug/ml NAB7061; assay type: functional
Enterobacter cloacae [37] = assay: Antibacterial activity against Enterobacter cloacae ATCC 23355 […] by Etest method in presence of 4 ug/ml NAB7064; assay type: functional
Escherichia coli [38] = assay: Antibacterial activity against Escherichia coli ATCC […] by Etest method in presence of 2 ug/ml NAB7062; assay type: functional
Enterobacter cloacae [39] = assay: Antibacterial activity against Enterobacter cloacae ATCC 23355 […] by Etest method in presence of 2 ug/ml NAB7062; assay type: functional
Klebsiella pneumoniae [40] = assay: Antibacterial activity against Klebsiella pneumoniae ATCC 13883 by Etest method in presence of 4 ug/ml NAB7061; assay type: functional; method in brief: as §2
Escherichia coli [41] = assay: Antibacterial activity against Escherichia coli IH3080 by Etest method in presence of 2 ug/ml NAB7062; assay type: functional
Klebsiella oxytoca [42] = assay: Antibacterial activity against Klebsiella oxytoca CCUG51683 by Etest method in presence of 4 ug/ml NAB7066; assay type: functional
Escherichia coli [43] = assay: Antibacterial activity against Escherichia coli NCTC13353 by Etest method in presence of 4 ug/ml NAB7062; assay type: functional
Proteus vulgaris = assay: Antibacterial activity against Proteus vulgaris ATCC 13315 by Etest method in presence of 4 ug/ml NAB7074; assay type: functional
Enterobacter cloacae [44] = assay: Antibacterial activity against Enterobacter cloacae CCUG52947 by Etest method in presence of 4 ug/ml NAB7067; assay type: functional
Pseudomonas aeruginosa [45] = assay: as §1; assay type: functional; remark: listed apart in the source
Enterobacter cloacae [46] = assay: Antibacterial activity against Enterobacter cloacae ATCC 23355 […] by Etest method in presence of NAB7061; assay type: functional
Acinetobacter baumannii [47] = assay: Antibacterial activity against Acinetobacter baumannii F264 by Etest method in presence of 1 ug/ml NAB739; assay type: functional

pIC50 [1]: 3.70
SMILES: CCCCCCCCCC(=O)N[C@H](C(=O)N[C@H](CO)C(=O)N[C@H]1CCNC(=O)[C@H]([C@@H](C)O)NC(=O)[C@H](CCN)NC(=O)[C@H](CCN)NC(=O)[C@H](CC(C)C)NC(=O)[C@@H](Cc2ccccc2)NC(=O)[C@H](CCN)NC1=O)[C@@H](C)O (Decanoyl-T[dS][Dab][Dab][dF]L[Dab][Dab]T; lactam 3-C)
Activity (V79): Non-toxic

pIC50 [1]: 3.58
SMILES: CCCCCCCC(=O)N[C@H](C(=O)N[C@H](CO)C(=O)N[C@H]1CCNC(=O)[C@H]([C@@H](C)O)NC(=O)[C@H](CCN)NC(=O)[C@H](CCN)NC(=O)[C@H](CC(C)C)NC(=O)[C@@H](Cc2ccccc2)NC(=O)[C@H](CCN)NC1=O)[C@@H](C)O
Activity (V79): Non-toxic

MIC (Pseudomonas aeruginosa [2]): 32 µg/mL
MIC (Acinetobacter baumannii [3]): 0.25 µg/mL
MIC (Escherichia coli [4]): 0.047 µg/mL
MIC (Pseudomonas aeruginosa [5]): 32 µg/mL
MIC (Klebsiella pneumoniae [6]): 1 µg/mL
MIC (Acinetobacter baumannii [7]): 1.5 µg/mL
MIC (Escherichia coli [8]): 12 µg/mL (≈ 16 µM)
MIC (Klebsiella oxytoca [9]): 0.25 µg/mL
MIC (Escherichia coli [10]): 0.094 µg/mL
MIC (Enterobacter cloacae [11]): 0.047 µg/mL
MIC (Pseudomonas aeruginosa [12]): 48 µg/mL (≈ 64.2 µM)
MIC (Pseudomonas aeruginosa [13]): 16 µg/mL
MIC (Acinetobacter baumannii [14]): 2 µg/mL
MIC (Acinetobacter baumannii [15]): 0.094 µg/mL
MIC (Klebsiella pneumoniae [16]): 2 µg/mL
MIC (Acinetobacter baumannii [17]): 0.5 µg/mL
MIC (Acinetobacter baumannii [18]): 0.5 µg/mL
MIC (Escherichia coli [19]): 0.105 µg/mL
MIC (Serratia marcescens): 96 µg/mL
MIC (Acinetobacter baumannii [20]): 1.5 µg/mL
MIC (Acinetobacter baumannii [21]): 0.5 µg/mL
MIC (Citrobacter freundii): 0.125 µg/mL
MIC (Klebsiella pneumoniae [22]): ≤ 0.141 µg/mL
MIC (Acinetobacter baumannii [23]): 1 µg/mL
MIC (Enterobacter cloacae [24]): 32 µg/mL
MIC (Pseudomonas aeruginosa [25]): 3 µg/mL
MIC (Klebsiella pneumoniae [26]): 24 µg/mL
MIC (Proteus mirabilis): 24 µg/mL
MIC (Acinetobacter baumannii [27]): 8 µg/mL (≈ 10.7 µM)
MIC (Escherichia coli [28]): 16 µg/mL (≈ 21.4 µM)
MIC (Acinetobacter baumannii [29]): 6 µg/mL (≈ 8.02 µM)
MIC (Escherichia coli [30]): 0.5 µg/mL
MIC (Pseudomonas aeruginosa [31]): 12 µg/mL
MIC (Escherichia coli [32]): 0.5 µg/mL
MIC (Enterobacter cloacae [33]): 64 µg/mL (≈ 85.6 µM)
MIC (Klebsiella pneumoniae [34]): 0.25 µg/mL
MIC (Klebsiella pneumoniae [35]): 12 µg/mL (≈ 16 µM)
MIC (Escherichia coli [36]): 0.032 µg/mL
MIC (Enterobacter cloacae [37]): 0.25 µg/mL
MIC (Escherichia coli [38]): 0.19 µg/mL
MIC (Enterobacter cloacae [39]): 1.5 µg/mL
MIC (Klebsiella pneumoniae [40]): 0.19 µg/mL
MIC (Escherichia coli [41]): 0.25 µg/mL
MIC (Klebsiella oxytoca [42]): 0.19 µg/mL
MIC (Escherichia coli [43]): 1 µg/mL
MIC (Proteus vulgaris): 24 µg/mL
MIC (Enterobacter cloacae [44]): 0.38 µg/mL
MIC (Pseudomonas aeruginosa [45]): 32 µg/mL
MIC (Enterobacter cloacae [46]): 0.273 µg/mL
MIC (Acinetobacter baumannii [47]): 0.125 µg/mL
SMILES: CC[C@H]1OC(=O)[C@H](C)[C@@H](O[C@H]2C[C@@](C)(OC)[C@@H](O)[C@H](C)O2)[C@H](C)[C@@H](O[C@@H]2O[C@H](C)C[C@H](N(C)C)[C@H]2O)[C@](C)(OC)C[C@@H](C)C(=O)[C@H](C)[C@@H](O)[C@]1(C)O [CLARITHROMYCIN]
